Source: ChEMBL document CHEMBL3414525, “Macrocyclic compounds as anti-cancer agents: design and synthesis of multi-acting inhibitors against HDAC, FLT3 and JAK2” (Eur J Med Chem, 2015)
Active and inactive are the calls of the source. The calls are words filed in the database; no cut-off is given here.

Legend:
Histone deacetylase = test: Inhibition of HDAC (unknown origin) using Fluor de Lys substrate after 2 hrs by microplate reader; type: protein assay, Homo sapiens
[1] = biological target: T1, Receptor-type tyrosine-protein kinase FLT3 (Homo sapiens, UniProt P36888); test: Inhibition of human recombinant FLT3 after 1 hr by LanthaScreen assay platform
T1 sequence (P36888 whole entry): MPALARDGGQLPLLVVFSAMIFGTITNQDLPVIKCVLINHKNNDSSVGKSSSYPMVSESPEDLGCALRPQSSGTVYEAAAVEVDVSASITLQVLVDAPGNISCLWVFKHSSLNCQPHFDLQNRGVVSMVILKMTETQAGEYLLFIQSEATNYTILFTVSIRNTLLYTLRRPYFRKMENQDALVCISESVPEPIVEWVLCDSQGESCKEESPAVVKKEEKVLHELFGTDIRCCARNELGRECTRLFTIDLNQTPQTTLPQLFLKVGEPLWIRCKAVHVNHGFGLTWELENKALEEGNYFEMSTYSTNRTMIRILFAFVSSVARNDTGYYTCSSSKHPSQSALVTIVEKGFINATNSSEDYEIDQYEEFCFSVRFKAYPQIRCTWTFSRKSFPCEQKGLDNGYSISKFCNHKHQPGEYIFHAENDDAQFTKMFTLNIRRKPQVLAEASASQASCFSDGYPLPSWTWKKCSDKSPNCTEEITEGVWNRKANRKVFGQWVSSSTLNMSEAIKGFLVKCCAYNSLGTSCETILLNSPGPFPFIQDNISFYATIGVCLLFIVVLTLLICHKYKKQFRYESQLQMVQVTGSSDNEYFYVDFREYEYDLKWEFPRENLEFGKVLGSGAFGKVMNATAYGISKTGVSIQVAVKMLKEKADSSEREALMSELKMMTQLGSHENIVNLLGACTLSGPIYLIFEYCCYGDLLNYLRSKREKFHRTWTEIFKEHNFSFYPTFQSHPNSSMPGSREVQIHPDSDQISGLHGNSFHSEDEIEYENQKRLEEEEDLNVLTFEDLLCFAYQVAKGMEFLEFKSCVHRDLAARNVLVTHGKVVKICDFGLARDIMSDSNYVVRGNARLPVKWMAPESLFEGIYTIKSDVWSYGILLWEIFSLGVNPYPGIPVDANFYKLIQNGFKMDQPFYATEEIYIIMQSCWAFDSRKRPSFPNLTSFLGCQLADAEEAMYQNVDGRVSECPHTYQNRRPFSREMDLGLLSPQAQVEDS
Outline: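 TR-FRET binding format. Recombinant FLT3 incubated 1 h at room temperature with Eu-anti-His antibody, Alexa Fluor 647-labelled kinase tracer 236 and varied compound concentrations. Signal read as the 665/615 nm emission ratio. Values are means ± SD of three independent experiments.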

[2] = biological target: T2, Tyrosine-protein kinase JAK2 (Homo sapiens, UniProt O60674); test: Inhibition of human recombinant JAK2 using Z'LYTETry6 peptide substrate after 1 hr by microplate reader
[3] = Antiproliferative activity against human HL60 cells assessed as growth inhibition after 48 hrs by CellTiter-Glo assay; type: functional; conditions: HL-60, 48 h
MV4-11 [4] = test: Antiproliferative activity against human MV4-11 cells assessed as growth inhibition after 48 hrs by CellTiter-Glo assay; type: functional; conditions: MV4-11, 48 h
K562 = test: Antiproliferative activity against human K562 cells assessed as growth inhibition after 48 hrs by CellTiter-Glo assay; type: functional; conditions: K562, 48 h
HEL = test: Antiproliferative activity against human HEL cells assessed as growth inhibition after 48 hrs by CellTiter-Glo assay; type: functional
[5] = Antiproliferative activity against human HCT116 cells assessed as growth inhibition after 48 hrs by SRB assay; type: functional; conditions: HCT-116, 48 h
MCF7 = test: Antiproliferative activity against human MCF7 cells assessed as growth inhibition after 48 hrs by SRB assay; type: functional; conditions: MCF7, 48 h
MDA-MB-435 = test: Antiproliferative activity against human MDA-MB-435 cells assessed as growth inhibition after 48 hrs by SRB assay; type: functional; conditions: MDA-MB-435, 48 h
NCI-H460 = test: Antiproliferative activity against human NCI-H460 cells assessed as growth inhibition after 48 hrs by SRB assay; type: functional; conditions: NCI-H460, 48 h
[6] = Antiproliferative activity against human OVCAR5 cells assessed as growth inhibition after 48 hrs by SRB assay; type: functional; conditions: OVCAR-5, 48 h
[7] = biological target: Histone deacetylase (Homo sapiens) (UniProt Q13547+O15379+Q9UBN7+Q92769+Q9UQL6+Q8WUI4+Q9BY41+Q96DB2+P56524+Q9UKV0+Q969S8); test: Induction of HDAC-mediated histone H3 acetylation in human MV4-11 cells after 24 hrs by Western blot analysis; type: cell-based
Outline: (§1)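 Cells plated at 0.2 × 10⁶ per mL with or without varied compound concentrations, incubated 24 h, then lysed in whole-cell lysis buffer. Total extracts run on SDS-PAGE and western blotted with antibodies to acetyl-histone H3, acetyl-tubulin, tubulin, phospho-FLT3 Y591, phospho-JAK2 Y1007/1008, phospho-STAT5 Y694 and phospho-AKT T308. HRP-labelled secondary antibodies used for detection.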

Tubulin (Homo sapiens) = Tubulin (Homo sapiens) (UniProt P68371+Q9H4B7+P0DPH7+P68366+Q13509+Q71U36+P04350+Q3ZCM7+P07437+P68363+Q9BQE3+Q6PEY2+Q13885+Q9BVA1+Q9BUF5); test: Induction of tubulin acetylation in human MV4-11 cells after 24 hrs by Western blot analysis; type: cell-based; outline: as §1
[8] = biological target: T2, Tyrosine-protein kinase JAK2; test: Decrease in JAK2 phosphorylation in human HEL cells at 0.1 to 0.5 uM after 24 hrs by Western blot analysis; type: cell-based; outline: as §1
MV4-11 [9] = test: Inhibition of STAT5 phosphorylation in human MV4-11 cells after 24 hrs by Western blot analysis; type: cell-based; outline: as §1
MV4-11 [10] = test: Inhibition of AKT phosphorylation in human MV4-11 cells after 24 hrs by Western blot analysis; type: cell-based; outline: as §1
[11] = biological target: Receptor-type tyrosine-protein kinase FLT3 (Homo sapiens) (UniProt P36888); conditions: HEL, 0.1 to 0.5 uM

T2 sequence (O60674 whole entry): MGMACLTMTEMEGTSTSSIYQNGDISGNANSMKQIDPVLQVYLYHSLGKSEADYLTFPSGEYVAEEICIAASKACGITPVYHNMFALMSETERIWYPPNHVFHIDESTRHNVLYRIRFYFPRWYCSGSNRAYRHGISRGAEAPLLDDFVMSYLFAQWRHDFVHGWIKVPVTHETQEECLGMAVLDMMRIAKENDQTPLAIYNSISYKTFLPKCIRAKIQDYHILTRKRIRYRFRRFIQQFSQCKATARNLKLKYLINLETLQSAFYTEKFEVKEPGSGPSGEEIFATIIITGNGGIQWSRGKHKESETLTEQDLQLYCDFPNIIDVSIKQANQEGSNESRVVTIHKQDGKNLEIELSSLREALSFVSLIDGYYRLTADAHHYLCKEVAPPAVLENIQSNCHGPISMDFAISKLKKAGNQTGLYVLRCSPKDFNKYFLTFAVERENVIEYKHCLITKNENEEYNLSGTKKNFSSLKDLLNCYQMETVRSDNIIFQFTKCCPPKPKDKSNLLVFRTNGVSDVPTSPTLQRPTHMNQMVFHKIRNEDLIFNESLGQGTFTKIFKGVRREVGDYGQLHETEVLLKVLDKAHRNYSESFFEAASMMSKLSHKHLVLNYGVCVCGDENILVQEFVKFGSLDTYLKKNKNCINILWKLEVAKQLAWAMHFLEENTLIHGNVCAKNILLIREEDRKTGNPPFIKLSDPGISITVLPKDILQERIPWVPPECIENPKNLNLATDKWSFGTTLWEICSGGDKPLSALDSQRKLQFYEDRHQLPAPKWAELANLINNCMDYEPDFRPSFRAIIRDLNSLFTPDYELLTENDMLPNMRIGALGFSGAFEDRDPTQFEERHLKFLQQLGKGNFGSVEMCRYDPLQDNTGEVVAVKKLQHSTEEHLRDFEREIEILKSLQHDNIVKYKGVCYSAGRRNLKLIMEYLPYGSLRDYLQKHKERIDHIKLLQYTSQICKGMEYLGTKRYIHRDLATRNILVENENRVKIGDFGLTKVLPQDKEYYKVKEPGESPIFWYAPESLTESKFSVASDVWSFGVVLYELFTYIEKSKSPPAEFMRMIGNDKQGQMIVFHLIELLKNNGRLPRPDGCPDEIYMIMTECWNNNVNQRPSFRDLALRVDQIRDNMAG

## O=C(CCCCN1C/C=C/CCOc2cccc(c2)-c2ccnc(n2)Nc2cccc(c2)C1)NO
Histone deacetylase
  IC50: 251 nM
[1]
  IC50: 180 nM
[2]
  IC50: 293 nM
[3]
  GI50: 3030 nM
MV4-11 [4]
  GI50: 660 nM
K562
  GI50: 2450 nM
HEL
  GI50: 510 nM
[5]
  GI50: 1530 nM
MCF7
  GI50: 1130 nM
MDA-MB-435
  GI50: 2720 nM
NCI-H460
  GI50: 1770 nM
[6]
  GI50: 1220 nM

## O=C(CCCCCCN1C/C=C/COCc2cccc(c2)-c2ccnc(n2)Nc2cccc(c2)C1)NO
Histone deacetylase
  IC50: 159 nM
[1]
  IC50: 217 nM
[2]
  IC50: 613 nM
[3]
  GI50: 900 nM
MV4-11 [4]
  GI50: 320 nM
K562
  GI50: 940 nM
HEL
  GI50: 700 nM
[5]
  GI50: 900 nM
MCF7
  GI50: 1130 nM
MDA-MB-435
  GI50: 1500 nM
NCI-H460
  GI50: 1190 nM
[6]
  GI50: 1420 nM

## O=C(CCCCCCN1C/C=C/CCOc2cccc(c2)-c2ccnc(n2)Nc2cccc(c2)C1)NO
Histone deacetylase
  IC50: 87 nM
[1]
  IC50: 87 nM
[2]
  IC50: 686 nM
[3]
  GI50: 1030 nM
MV4-11 [4]
  GI50: 270 nM
K562
  GI50: 1020 nM
HEL
  GI50: 340 nM
[5]
  GI50: 820 nM
MCF7
  GI50: 950 nM
MDA-MB-435
  GI50: 1770 nM
NCI-H460
  GI50: 1070 nM
[6]
  GI50: 1220 nM
[7]
  Activity: Dose-dependent effect
Tubulin (Homo sapiens)
  Activity: Dose-dependent effect
[8]
  inhibition: Active
MV4-11 [9]
  inhibition: Dose-dependent effect
MV4-11 [10]
  inhibition: Dose-dependent effect
[11]
  inhibition: Dose-dependent effect

## CN1C/C=C/CCOc2cccc(c2)-c2ccnc(n2)Nc2cccc(c2)C1 [ZOTIRACICLIB]
[1]
  IC50: 42 nM
[2]
  IC50: 170 nM
[3]
  GI50: 1130 nM
MV4-11 [4]
  GI50: 660 nM
K562
  GI50: 1230 nM
HEL
  GI50: 790 nM

## O=C(CCCCC(=O)N1C/C=C/COCc2cccc(c2)-c2ccnc(n2)Nc2cccc(c2)C1)NO
Histone deacetylase
  IC50: 402 nM
[1]
  IC50: 221 nM
[2]
  IC50: 547 nM
[3]
  GI50: 4430 nM
MV4-11 [4]
  GI50: 2060 nM
K562
  GI50: 4970 nM
HEL
  GI50: 2940 nM

## O=C(CCCCCCC(=O)N1C/C=C/CCOc2cccc(c2)-c2ccnc(n2)Nc2cccc(c2)C1)NO
Histone deacetylase
  IC50: 310 nM
[1]
  IC50: 1260 nM
[2]
  IC50: 558 nM
[3]
  GI50: 6730 nM
MV4-11 [4]
  GI50: 5890 nM
K562
  GI50: 4790 nM
HEL
  GI50: 5250 nM

## O=C(CCCCC(=O)N1C/C=C/CCOc2cccc(c2)-c2ccnc(n2)Nc2cccc(c2)C1)NO
Histone deacetylase
  IC50: 848 nM
[1]
  IC50: 556 nM
[2]
  IC50: 246 nM
[3]
  GI50: 1270 nM
MV4-11 [4]
  GI50: 1010 nM
K562
  GI50: 1440 nM
HEL
  GI50: 2110 nM
[5]
  GI50: 1590 nM
MCF7
  GI50: 2090 nM
MDA-MB-435
  GI50: 2410 nM
NCI-H460
  GI50: 2250 nM
[6]
  GI50: 1520 nM

## O=C(CCCCCCC(=O)Nc1ccccc1)NO [VORINOSTAT]
[1]
  IC50: > 10000 nM
[2]
  IC50: > 10000 nM

## O=C(CCCCCCC(=O)N1C/C=C/COCc2cccc(c2)-c2ccnc(n2)Nc2cccc(c2)C1)NO
Histone deacetylase
  IC50: 293 nM
[1]
  IC50: 833 nM
[2]
  IC50: 684 nM
[3]
  GI50: 2870 nM
MV4-11 [4]
  GI50: 1410 nM
K562
  GI50: 4390 nM
HEL
  GI50: 5030 nM

## O=C(CCCCCN1C/C=C/COCc2cccc(c2)-c2ccnc(n2)Nc2cccc(c2)C1)NO
Histone deacetylase
  IC50: 123 nM
[1]
  IC50: 288 nM
[2]
  IC50: 594 nM
[3]
  GI50: 2300 nM
MV4-11 [4]
  GI50: 520 nM
K562
  GI50: 2090 nM
HEL
  GI50: 680 nM

## O=C(CCCCN1C/C=C/COCc2cccc(c2)-c2ccnc(n2)Nc2cccc(c2)C1)NO
Histone deacetylase
  IC50: 158 nM
[1]
  IC50: 218 nM
[2]
  IC50: 392 nM
[3]
  GI50: 2050 nM
MV4-11 [4]
  GI50: 370 nM
K562
  GI50: 1830 nM
HEL
  GI50: 490 nM
[5]
  GI50: 810 nM
MCF7
  GI50: 1070 nM
MDA-MB-435
  GI50: 1880 nM
NCI-H460
  GI50: 1420 nM
[6]
  GI50: 1130 nM

## O=C(CCCCCCCC(=O)N1C/C=C/CCOc2cccc(c2)-c2ccnc(n2)Nc2cccc(c2)C1)NO
Histone deacetylase
  IC50: 355 nM
[3]
  GI50: 1950 nM
K562
  GI50: 2020 nM
HEL
  GI50: 6260 nM

## O=C(CCCCCCCC(=O)N1C/C=C/COCc2cccc(c2)-c2ccnc(n2)Nc2cccc(c2)C1)NO
Histone deacetylase
  IC50: 334 nM
[1]
  IC50: 272 nM
[2]
  IC50: 835 nM
[3]
  GI50: 1660 nM
MV4-11 [4]
  GI50: 780 nM
K562
  GI50: 2640 nM
HEL
  GI50: 4780 nM

## O=C(CCCCCN1C/C=C/CCOc2cccc(c2)-c2ccnc(n2)Nc2cccc(c2)C1)NO
Histone deacetylase
  IC50: 152 nM
[1]
  IC50: 108 nM
[2]
  IC50: 1040 nM
[3]
  GI50: 2620 nM
MV4-11 [4]
  GI50: 530 nM
K562
  GI50: 2320 nM
HEL
  GI50: 2260 nM
[5]
  GI50: 1330 nM
MCF7
  GI50: 1320 nM
MDA-MB-435
  GI50: 2630 nM
NCI-H460
  GI50: 1600 nM
[6]
  GI50: 1420 nM
